NPY1 pot ag = potentiators or agonists of human neuropeptide Y receptor Y1 | P25929 | NPY-Y1 expressing cells, potentiator/agonist activation | activation, % at 3.6 µM | 220,000 tested, 0.37% active; in the data active means activation above about 33%, passing the limit was not always enough;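 further: cells stimulated with NPY at EC10 then isoproterenol at EC100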
NPY-Y1 antag = NPY-Y1 (human) receptor antagonism; P25929; HEK293-CNG Y1 cells, membrane potential fluorescence; NPY at EC95, then isoproterenol; inhibition, % at 3.6 µM; 200,000 tested, 1% active;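 active means inhibition above the campaign mean inhibition of all tested compounds plus 3 SD, cut at about 20% in these data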
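Material: HEK293 cells co-expressing NPY Y1 receptor and cyclic-nucleotide gated channel. Timing: compound incubation 1 h at room temperature, readout 45 min post-stimulation. Signal: fluorescence, membrane potential probe.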
S1P4 agonist = human S1P4 receptor agonism. O95977. S1P4-expressing cell line, agonist reporter assay. activation, % at 4.98 µM. 220,000 tested, 0.35% active. AID 1509; in the data active means activation above about 11%
Target sequence (O95977 whole entry, looked up): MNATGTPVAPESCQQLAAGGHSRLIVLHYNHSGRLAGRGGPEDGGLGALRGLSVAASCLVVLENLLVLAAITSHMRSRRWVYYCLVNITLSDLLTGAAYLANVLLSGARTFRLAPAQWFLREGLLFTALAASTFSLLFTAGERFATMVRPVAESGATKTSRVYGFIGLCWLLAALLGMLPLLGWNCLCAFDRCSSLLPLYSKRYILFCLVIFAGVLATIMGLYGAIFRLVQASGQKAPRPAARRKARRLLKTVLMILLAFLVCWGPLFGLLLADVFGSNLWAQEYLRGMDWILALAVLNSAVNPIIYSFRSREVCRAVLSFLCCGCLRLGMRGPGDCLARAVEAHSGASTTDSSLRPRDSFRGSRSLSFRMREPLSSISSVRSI
NPY-Y2 PAM-ag = human NPY-Y2 potentiation or agonism, primary screen; P49146; cells expressing NPY-Y2, potentiator/agonist read-out; activation, % at 3.6 µM; 220,000 tested, 0.45% active; AID 1359; in the data active means activation above about 27%;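 further: cells stimulated with NPY near EC25 plus isoproterenol at EC100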
NPY Y2 blocker = antagonists of human neuropeptide Y receptor Y2; P49146; NPY-Y2 expressing cells, antagonist mode; inhibition, % at 2.7 µM; 140,000 tested, 0.99% active; in the data active means inhibition above about 17%
S1P4 antagonist = human S1P4 receptor antagonism | S1P4-expressing cells, antagonist mode, reporter read-out | inhibition, % at 4.98 µM | 220,000 tested, 0.26% active; in the data active means inhibition above about 29%
S1P4 agonist cf = confirmation of human S1P4 receptor agonists | shares compounds with S1P4 agonist | S1P4 agonist cell-based reporter assay | activation, % at 4.98 µM | 740 tested, 7% active; in the data active means activation above about 12%
S1P1 agonist = human S1P1 agonism as S1P4 agonist counter-screen; AID 1563; activation, % at 4.98 µM; S1P1 agonist cell-based assay, activation; 740 tested, 4% active; shares compounds with S1P4 agonist; in the data active means activation above about 21%
S1P4 antag cf = human S1P4 antagonism, confirmation; shares compounds with S1P4 antagonist; S1P4-expressing cell line, antagonist mode, reporter read-out; inhibition, % at 4.98 µM; 520 tested, 71% active; in the data active means inhibition above about 30%
S1P1 antag = human S1P1 antagonism as S1P4 antagonist counter-screen. shares compounds with S1P4 antagonist. cell-based S1P1 antagonist counterscreen, inhibition. inhibition, % at 4.98 µM. 520 tested, 37% active. AID 1564; in the data active means inhibition above about 40%;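 further: receptor stimulated with S1P near its EC80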
Hits are given with their value; i = inactive; nt = no result given. Most compounds without a hit are left out; they make up all but 2.4% or so of the library.

SMILES | NPY1 pot ag | NPY-Y1 antag | S1P4 agonist | NPY-Y2 PAM-ag | NPY Y2 blocker | S1P4 antagonist | S1P4 agonist cf | S1P1 agonist | others
N#Cc1ccc(Cl)cc1NC(=O)CSc1nc2nc(-c3cccs3)cc(C(F)(F)F)c2c(=O)[nH]1 | i | nt | i | i | nt | i | nt | nt
O=C(Nc1ccc(N2CCN(C(=O)c3ccco3)CC2)cc1)c1cccnc1Cl | i | i | i | i | nt | i | nt | nt
OCCCNCc1cccc2ccccc12 | i | i | i | i | i | i | nt | nt
COc1ccc(NCC(=O)N/N=C2\CCCC(C)C2)cc1 (configuration not stated) | i | i | 23.4 | i | i | i | i | i
CCCCC(=O)NC(=S)Nc1nnn(CCC)n1 | i | i | 179 | i | nt | i | i | i
CC(C)(C)OC(=O)N/N=C\C=C\c1ccc2c(c1)OCO2 | i | i | i | i | i | i | nt | nt
CCOC(=O)c1c(-c2ccc(C)o2)csc1NC(=O)CN1CCOCC1 | i | i | i | i | i | i | nt | nt
O=C(C[n+]1ccc(CCSc2ccc(F)cc2)cc1)c1ccccc1 | i | i | i | i | nt | i | nt | nt
Nc1ccccc1SC1CC(=O)N(Cc2ccccc2)C1=O (configuration not stated) | i | i | i | i | nt | i | nt | nt
Cc1ccc(NN2C(=O)C=C(c3ccccc3)C2=O)cc1 | i | i | i | i | nt | 37 | nt | nt | S1P4 antag cf=57;S1P1 antag=i
CCOC(=O)COc1ccc(S(=O)(=O)N2CCN(c3ccccc3F)CC2)cc1 | i | i | i | i | i | 36 | nt | nt | S1P4 antag cf=i;S1P1 antag=i
CCN(CC(=O)Nc1cc(C)nn1-c1nc(C)cc(C)n1)Cc1ccccc1 | i | i | 194.8 | i | i | i | i | i
Cc1ccc(NC2=C/C(=N/S(=O)(=O)c3cccs3)c3ccccc3C2=O)cc1 | i | i | i | i | i | i | nt | nt
COC(=O)N/N=C\C=C\c1ccc2c(c1)OCO2 | i | i | i | i | i | 55 | nt | nt | S1P4 antag cf=i;S1P1 antag=i
Cc1ccccc1NC(=S)N(CCN1CCCCCC1)Cc1cccs1 | i | i | i | i | nt | i | nt | nt
N#Cc1ccc(/C=C\c2nccc3c2[nH]c2ccccc23)cc1 | i | i | 13 | i | nt | i | i | i
COc1cc(Br)cc(C=Nc2cccc(C(F)(F)F)c2)c1O | i | i | 13 | i | i | i | i | i
Cc1ccc(NC(=O)C2CCCN2C(=O)Oc2ccccc2)cc1 (configuration not stated) | i | i | 14 | i | i | i | i | i
CC1CN(CC(O)COC(c2ccccc2)c2ccccc2)CC(C)O1 (configuration not stated) | i | i | 57.3 | i | i | i | i | i
Oc1csc(Cc2nc(-c3ccccc3F)cs2)n1 | i | i | i | i | nt | i | nt | nt
COc1ccc(-c2noc(CSc3nc4sc(C)c(C)c4c(=O)n3-c3ccccc3)n2)cc1OC | i | i | i | i | i | i | nt | nt
COc1cccc(CC2(CO)CCCN(Cc3sc(N4CCCC4)nc3Cl)C2)c1 (configuration not stated) | i | i | i | i | nt | i | nt | nt
Cc1ccc(-n2nnnc2Sc2ccc(S(=O)(=O)NCCN(C)C)cc2[N+](=O)[O-])cc1 | i | i | i | i | i | 49 | nt | nt | S1P4 antag cf=68;S1P1 antag=59
CC(Nc1cccnc1)=C(C#N)C#N | i | i | 12 | i | nt | i | i | i
CCOC(=O)c1noc(C)c1C(=O)Nc1nc(C)cc(C)n1 | i | i | i | i | nt | i | nt | nt
SMILES | NPY1 pot ag | NPY-Y1 antag | S1P4 agonist | NPY-Y2 PAM-ag | NPY Y2 blocker | S1P4 antagonist | S1P4 agonist cf | S1P1 agonist | others
CN(C(=O)c1cccs1)c1ccc(OCC(=O)N2CCC(C(N)=O)CC2)cc1 | i | i | i | i | nt | i | nt | nt
CCOC(=O)c1ccc(NC(=O)CCc2nc(-c3ccccc3Cl)no2)cc1 | i | i | 11.9 | i | i | i | i | i
Cc1[nH]c2ccccc2c1/C=N/NC(=S)NCc1ccccc1 | i | i | i | i | nt | i | nt | nt
Cc1ccc(Nc2cc(C)c3ccc(O)cc3n2)cc1C | i | nt | 11 | i | nt | 75 | i | i | S1P4 antag cf=80;S1P1 antag=i
Cc1ccccc1NS(=O)(=O)c1cc(OCC(N)=O)c(C)cc1Cl | i | i | 15 | i | nt | i | i | i
CCc1ccc(NC(=O)N(CCN2CCOCC2)C2CCN(C(C)=O)CC2)cc1 | i | i | 16 | i | i | i | i | i
CCOC(=O)C1=C(C)Nc2nc(C)nn2C1c1ccc(C)cc1 (configuration not stated) | i | i | 13 | i | i | i | i | i
CCc1nnc(N/N=C/c2c(C)[nH]c3ccccc23)n1N | i | i | i | i | nt | 97 | nt | nt | S1P4 antag cf=i;S1P1 antag=i
Cc1[nH]c2ccccc2c1/C=N/Nc1nc2ccccc2[nH]1 | i | nt | i | i | nt | 50 | nt | nt | S1P4 antag cf=57;S1P1 antag=i
N#CCC(CNc1ncc(C(F)(F)F)cc1Cl)OC(=O)c1cccc(C(F)(F)F)c1 (configuration not stated) | i | i | 16 | i | i | i | i | i
COCn1c(-c2cccc(Br)c2)nc2ccccc21 | i | i | 82 | i | i | i | i | i
Cc1cccc(C(=O)N/C(=C\c2ccc(C)o2)C(=O)O)c1 | i | nt | i | i | nt | i | nt | nt
COc1ccc(-c2c(C#N)c(N)nc3c2CCc2ccccc2-3)cc1OC | i | i | 14 | i | i | i | 18 | i
COc1ccc(S(=O)(=O)N(CC(=O)NC2CC2)c2ccc(C)cc2)cc1 | i | i | i | i | nt | i | nt | nt
CNCCCOc1cccc(OC(C)C)c1 | i | i | i | i | i | i | nt | nt
CCOC(=O)COc1ccc(C(=O)Nc2cccc(Cl)c2C)cc1 | i | i | i | i | nt | 33 | nt | nt | S1P4 antag cf=i;S1P1 antag=i
O=C(Nc1nnc(-c2ccc3c(c2)CCCC3)o1)c1ccccc1 | i | i | i | i | i | 31 | nt | nt | S1P4 antag cf=102;S1P1 antag=96
CS(=O)(=O)c1nc(-c2ccccc2)cc(C(F)(F)F)n1 | i | i | i | i | i | 40 | nt | nt | S1P4 antag cf=116;S1P1 antag=i
CCn1cc(/C=C/C(=O)Nc2c(C)nn(Cc3ccccc3C)c2C)cn1 | i | i | 20 | i | i | i | i | i
Cn1cc([N+](=O)[O-])c(C(=O)Nc2cc(Oc3ccccc3)cc([N+](=O)[O-])c2)n1 | i | i | i | i | i | 37 | nt | nt | S1P4 antag cf=111;S1P1 antag=i
CC(C)C(c1nnnn1Cc1ccccc1)N(Cc1ccco1)Cc1cccs1 (configuration not stated) | i | i | i | i | i | i | nt | nt
CCc1ccc(C(=O)Cn2ncc(Cl)c(Cl)c2=O)cc1 | i | i | i | i | i | i | nt | nt
Cc1noc(/C=C/c2nn(C)cc2Cl)c1[N+](=O)[O-] | i | nt | i | i | nt | 34 | nt | nt | S1P4 antag cf=59;S1P1 antag=i
COc1ccc(Cl)cc1N(CC(=O)NCC(C)C)S(=O)(=O)c1ccc(C)c([N+](=O)[O-])c1 | i | i | 25 | i | i | i | i | i
